# Measured values published in ChEMBL document CHEMBL3414434, “Exploring the chemical space of ureidothiophene-2-carboxylic acids as inhibitors of the quorum sensing enzyme PqsD from Pseudomonas aeruginosa” (Eur J Med Chem, 2015).
# Active and inactive are the calls of the source. The calls are words filed in the database; no cut-off is given here. Starred links: 1 amine or outer side, 2 acyl side, 3 side chain; linkers in the order of their positions; H or OH if unused. Non-standard residues stand in square brackets, D forms with d. Residues, ends and D or L forms follow the SMILES beside them. *: point of attachment. X1 = COc1ccc(-c2cc(N*)c(C(=O)O)s2)cc1; AEEA = NCCOCCOCC(=O)O; CO = O=C([*:1])[*:2]
# Target: T1, 2-heptyl-4(1H)-quinolone synthase PqsD (Pseudomonas aeruginosa) (UniProt A0A0C7ACN7)
# T1 sequence (whole entry): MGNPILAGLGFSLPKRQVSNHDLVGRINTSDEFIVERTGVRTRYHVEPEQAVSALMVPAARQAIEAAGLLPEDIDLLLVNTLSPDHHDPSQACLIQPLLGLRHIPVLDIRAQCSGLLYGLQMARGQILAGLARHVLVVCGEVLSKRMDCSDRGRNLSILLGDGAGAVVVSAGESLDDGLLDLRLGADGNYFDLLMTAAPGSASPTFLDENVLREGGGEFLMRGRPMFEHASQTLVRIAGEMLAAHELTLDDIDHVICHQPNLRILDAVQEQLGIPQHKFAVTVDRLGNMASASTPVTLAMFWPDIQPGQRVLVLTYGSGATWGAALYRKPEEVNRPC
# Assay: (§1) Inhibition of recombinant His6-tagged Pseudomonas aeruginosa PqsD expressed in Escherichia coli BL21 (deltaDE3) using anthraniloyl-CoA/beta-ketodecanoic acid as substrate assessed as HHQ formation preincubated for 10 mins followed by substrate addition by HPLC/MS-MS analysis
# In short: (§2)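 His6-PqsD was expressed in E. coli BL21(DE3) (IPTG, 16 °C, 16 h) and purified by single-step affinity. Assay buffer was 0.05 M MOPS pH 7.0 with 0.005% Triton X-100, plus 0.1 µM enzyme and inhibitor (0.5% DMSO final). After 10 min preincubation at 37 °C, anthraniloyl-CoA was added; β-ketodecanoic acid was the second substrate. HHQ was measured by HPLC-MS against DMSO controls set to 100%.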
row,Compound,inhibition
1,CC[C@H](C)[C@H](NC(=O)[C@H](CCCNC(=N)N)NC(=O)[C@H](CCCNC(=N)N)NC(=O)[C@H](Cc1ccccc1)NC(=O)[C@H](CC(C)C)NC(=O)[C@H](CCCNC(=N)N)NC(=O)[C@H](CCCNC(=N)N)NC(=O)COCCOCCNC(=O)[C@H](Cc1ccccc1)NC(=O)Nc1cc(-c2ccc(OC)cc2)sc1C(=O)O)C(=O)N[C@@H](CC(C)C)C(=O)N[C@@H](CCCNC(=N)N)C(=O)N[C@@H](Cc1c[nH]c2ccccc12)C(=O)N[C@@H](CC(C)C)C(=O)O ({X1-CO}-F[AEEA]RRLFRRILRWL-OH),Active

# Target: T2, 2-heptyl-4(1H)-quinolone synthase PqsD (Pseudomonas aeruginosa, UniProt A0A0C7ACN7)
# T2 sequence (A0A0C7ACN7 whole entry): T1 sequence (whole entry)
# Assay: as §1
# In short: as §2
row,Compound,IC50
1,O=C(Nc1cc(-c2ccc(O)cc2)sc1C(=O)O)N[C@@H](Cc1ccccc1)C(=O)O,21.6 µM
2,COc1ccc(-c2cc(NC(=O)N[C@@H](CCC(=O)O)C(=O)O)c(C(=O)O)s2)cc1,30.3 µM
3,O=C(Nc1cc(-c2ccc(-c3ccccc3)cc2)sc1C(=O)O)N[C@@H](Cc1ccccc1)C(=O)O,2.7 µM
4,COc1ccc(-c2cc(NC(=O)N[C@@H](Cc3ccccc3)C(=O)O)c(C(=O)O)s2)c(C)c1,7.5 µM
5,O=C(Nc1cc(-c2cccc(-c3ccccc3)c2)sc1C(=O)O)N[C@@H](Cc1ccccc1)C(=O)O,6.2 µM
6,COc1ccc(-c2cc(NC(=O)N[C@@H](CCc3ccccc3)C(=O)O)c(C(=O)O)s2)cc1,33.7 µM
7,COc1ccc(-c2cc(NC(=O)N[C@@H](Cc3ccccc3)C(=O)O)c(C(=O)O)s2)cc1,0.5 µM
8,COc1ccc(-c2cc(NC(=O)N[C@@H](CO)C(=O)O)c(C(=O)O)s2)cc1,19 µM
9,COc1ccc(-c2cc(NC(=O)N[C@@H](Cc3ccccc3)C(=O)O)cs2)cc1,11.5 µM
10,COc1ccc(-c2cc(NC(=O)N[C@@H](Cc3ccc(Cl)cc3)C(=O)O)c(C(=O)O)s2)cc1,13.8 µM
11,O=C(Nc1cc(-c2cccc(-c3ccc(CO)cc3)c2)sc1C(=O)O)N[C@@H](Cc1ccccc1)C(=O)O,19.4 µM
12,O=C(Nc1cc(-c2ccc(-c3ccc(C(O)c4ccccc4[N+](=O)[O-])cc3)cc2)sc1C(=O)O)N[C@@H](Cc1ccccc1)C(=O)O (stereo not given in full),0.36 µM
13,O=C(Nc1cc(-c2ccc(-c3ccc(CO)cc3)cc2)sc1C(=O)O)N[C@@H](Cc1ccccc1)C(=O)O,0.14 µM
14,O=C(Nc1cc(-c2ccccc2)sc1C(=O)O)N[C@@H](Cc1ccccc1)C(=O)O,3.8 µM
15,O=[N+]([O-])c1ccccc1CO,2 µM
16,COc1ccc(-c2cc(NC(=O)N[C@H](C(=O)O)C(C)C)c(C(=O)O)s2)cc1,31.9 µM
17,COc1ccc(-c2cc(NC(=O)N[C@@H](CC(N)=O)C(=O)O)c(C(=O)O)s2)cc1,13.2 µM
18,COc1ccc(-c2cc(NC(=O)N[C@@H](Cc3ccccc3)C(=O)SCCNC(C)=O)c(C(=O)O)s2)cc1,32 µM
19,COc1ccc(-c2cc(NC(=O)N[C@@H](Cc3c[nH]c4ccccc34)C(=O)O)c(C(=O)O)s2)cc1,5 µM
20,COc1ccc(-c2cc(NC(=O)N[C@@H](Cc3ccc(O)cc3)C(=O)O)c(C(=O)O)s2)cc1,29 µM
21,COc1ccc(-c2cc(NC(=O)NCP(=O)(O)O)c(C(=O)O)s2)cc1,7 µM
22,COc1ccc(-c2cc(NC(=O)NCC(=O)O)c(C(=O)O)s2)cc1,7 µM
23,O=[N+]([O-])c1ccccc1C(O)c1ccccc1 (stereo not given),1 µM

# Target: T1, 2-heptyl-4(1H)-quinolone synthase PqsD (Pseudomonas aeruginosa)
# Assay: as §1, with “formation at 50 uM” for “formation”, “analysis relative to control” for “analysis”
# In short: as §2
row,Compound,inhibition
1,COc1ccc(-c2cc(NC(=O)N[C@@H](Cc3c[nH]cn3)C(=O)O)c(C(=O)O)s2)cc1,40%
2,O=C(Nc1ccsc1C(=O)O)N[C@@H](Cc1ccccc1)C(=O)O,inactive

# System: Pseudomonas aeruginosa PA14
# Assay: Inhibition of PqsD in Pseudomonas aeruginosa PA14 assessed as reduction of HHQ level at 250 uM after 16 hrs by UHPLC-MS/MS analysis relative to control
row,Compound,inhibition
1,COc1ccc(-c2cc(NC(=O)N[C@@H](Cc3c[nH]cn3)C(=O)O)c(C(=O)O)s2)cc1,16%
2,COc1ccc(-c2cc(NC(=O)N[C@@H](Cc3ccccc3)C(=O)SCCNC(C)=O)c(C(=O)O)s2)cc1,inactive
3,CC[C@H](C)[C@H](NC(=O)[C@H](CCCNC(=N)N)NC(=O)[C@H](CCCNC(=N)N)NC(=O)[C@H](Cc1ccccc1)NC(=O)[C@H](CC(C)C)NC(=O)[C@H](CCCNC(=N)N)NC(=O)[C@H](CCCNC(=N)N)NC(=O)COCCOCCNC(=O)[C@H](Cc1ccccc1)NC(=O)Nc1cc(-c2ccc(OC)cc2)sc1C(=O)O)C(=O)N[C@@H](CC(C)C)C(=O)N[C@@H](CCCNC(=N)N)C(=O)N[C@@H](Cc1c[nH]c2ccccc12)C(=O)N[C@@H](CC(C)C)C(=O)O ({X1-CO}-F[AEEA]RRLFRRILRWL-OH),inactive

# System: Pseudomonas aeruginosa
# Assay: Binding affinity to recombinant His6-tagged Pseudomonas aeruginosa PqsD/anthraniloyl-CoA complex at 25 to 100 uM by surface plasmon resonance analysis
# In short: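 His6-PqsD on an SPR sensor chip. Running buffer was HEPES pH 7.4, 150 mM NaCl, 5% DMSO, 0.05% polysorbate 20. ACoA (100 µM) was injected for about 40 min to saturate the binding site, then flushed at higher flow for 30 min. Compounds were injected in sequence and equilibrium responses compared with untreated PqsD. Run in duplicate.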
row,Compound,Activity
1,O=C(Nc1cc(-c2ccc(-c3ccc(CO)cc3)cc2)sc1C(=O)O)N[C@@H](Cc1ccccc1)C(=O)O,Active
